Measured values as given in ChEMBL document CHEMBL1135916, “Design, synthesis, and structure-activity relationship of pyridyl imidazolidinones: a novel class of potent and selective human enterovirus 71 inhibitors” (J Med Chem, 2002).

System: Enterovirus A71
Assay: Inhibition concentration against EV-71
Assay type: functional, organism-based
Conditions: Enterovirus A

Row | Compound | IC50 [µM]
1 | O=C1N(CCCCCCOc2ccc(C(F)(F)F)cc2)CCN1c1cccnc1 | 2.1
2 | O=C1N(CCCCCCOc2ccc(-c3ccoc3)cc2)CCN1c1ccncc1 | 0.58
3 | O=C1N(CCCCCOc2ccc(Br)cc2)CCN1c1ccnc(Cl)c1 | > 25
4 | O=C1N(CCCCCCOc2ccc(C(F)(F)F)cc2)CCN1c1ccnc(Cl)c1 | > 25
5 | O=C1N(CCCCCCCOc2ccc(C(F)(F)F)cc2)CCN1c1ccncc1 | 0.61
6 | O=C1N(CCCCCCOc2ccc(Br)cc2)CCN1c1cccnc1 | 2.07
7 | O=C1N(CCCCCOc2ccc(Br)cc2)CCN1c1ccccc1 | 10.7
8 | O=C1N(CCCCCCOc2ccc(Br)cc2)CCN1c1ccccc1 | 10.6
9 | O=C1N(CCCCCCOc2ccc(F)cc2)CCN1c1cccnc1 | 9.33
10 | O=C1N(CCCCCCOc2cccc3cccnc23)CCN1c1ccncc1 | > 25
11 | O=C1N(CCCCCCCOc2ccc(Br)cc2)CCN1c1ccncn1 | > 25
12 | O=C1N(CCCCCCOc2ccc(Cl)cc2)CCN1c1ccncn1 | > 25
13 | O=C1N(CCCCCCOc2cccc(Br)c2)CCN1c1ccncc1 | > 25
14 | O=C1N(CCCCCOc2ccc(C(F)(F)F)cc2)CCN1c1ccncn1 | > 25
15 | O=C1N(CCCCCOc2ccc(-c3ccc(Cl)cc3)cc2)CCN1c1ccncc1 [listing 1 of 2 here] | 0.06
16 | Cc1ccc(OCCCCCCN2CCN(c3ccncc3)C2=O)cc1 | 6.36
17 | O=C1N(CCCCCCCOc2ccc(Cl)cc2)CCN1c1cccnc1 | 1.43

Continued, values first:

Row | IC50 [µM] | Compound
18 | 0.56 | O=C1N(CCCCCCCOc2ccc(Br)cc2)CCN1c1ccncc1
19 | 4.65 | O=C1N(CCCCCOc2ccc(Cl)cc2)CCN1c1cccnc1
20 | 1.5 | O=C1N(CCCCCCOc2ccc(Cl)cc2)CCN1c1ccncc1
21 | 12 | O=C1N(CCCCCCOc2ccc(C(F)(F)F)cc2)CCN1c1ccccc1
22 | > 6.25 | O=C1N(CCCCCCOc2cccc3ccccc23)CCN1c1ccncc1
23 | > 25 | O=C1N(CCCCCCOc2ccc(C(F)(F)F)cc2)CCN1c1ccncn1
24 | 10.8 | O=C1N(CCCCCCOc2ccc(Cl)cc2)CCN1c1ccccc1
25 | > 25 | CN(C)c1cccc(OCCCCCCN2CCN(c3ccncc3)C2=O)c1

System: not listed separately
Assay: Cytotoxicity against human normal skin fibroblast (W138) cells
Assay type: cell-based
Conditions: not given
Method in brief: (§1)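 Test compound at various concentrations added to D551 (human normal skin fibroblast), WI38 (human normal lung fibroblast) or RD cells; incubated 96 h at 37 °C; cells harvested and viable cells counted by trypan blue staining. Triplicate, at least twice.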

Row | Compound | CC50 [µM]
26 | O=C1N(CCCCCOc2ccc(-c3ccc(Cl)cc3)cc2)CCN1c1ccncc1 [listing 2 of 2 here] | 48

Same assay, conditions: W138 normal skin fibroblast cells

Row | Compound | CC50 [µM]
27 | O=C1N(CCCCCOc2ccc(-c3ccc(Cl)cc3)cc2)CCN1c1ccncc1 [listing 1 of 2 here] | 32

System: not listed separately
Assay: Cytotoxicity against human rhabdomyosarcoma (RD) cells
Assay type: functional
Conditions: not given

Row | Compound | CC50 [µM]
28 | O=C1N(CCCCCOc2ccc(-c3ccc(Cl)cc3)cc2)CCN1c1ccncc1 [listing 2 of 2 here] | 12.5

Same assay, conditions: Homo sapiens, RD

Row | Compound | CC50 [µM]
29 | O=C1N(CCCCCCOc2ccc(C(F)(F)F)cc2)CCN1c1cccnc1 | > 25
30 | O=C1N(CCCCCCOc2ccc(-c3ccoc3)cc2)CCN1c1ccncc1 | > 25
31 | O=C1N(CCCCCCCOc2ccc(Br)cc2)CCN1c1ccncc1 | > 25
32 | O=C1N(CCCCCOc2ccc(Br)cc2)CCN1c1ccnc(Cl)c1 | > 25
33 | O=C1N(CCCCCCOc2ccc(C(F)(F)F)cc2)CCN1c1ccnc(Cl)c1 | > 25
34 | O=C1N(CCCCCOc2ccc(Cl)cc2)CCN1c1cccnc1 | > 25
35 | O=C1N(CCCCCCCOc2ccc(C(F)(F)F)cc2)CCN1c1ccncc1 | 6.25
36 | O=C1N(CCCCCCOc2ccc(Br)cc2)CCN1c1cccnc1 | > 25
37 | O=C1N(CCCCCCOc2ccc(Cl)cc2)CCN1c1ccncc1 | > 25
38 | O=C1N(CCCCCCOc2ccc(C(F)(F)F)cc2)CCN1c1ccccc1 | > 25
39 | O=C1N(CCCCCOc2ccc(Br)cc2)CCN1c1ccccc1 | > 25
40 | O=C1N(CCCCCCOc2ccc(Br)cc2)CCN1c1ccccc1 | > 25
41 | O=C1N(CCCCCCOc2ccc(F)cc2)CCN1c1cccnc1 | > 25
42 | O=C1N(CCCCCCOc2cccc3cccnc23)CCN1c1ccncc1 | > 25
43 | O=C1N(CCCCCCCOc2ccc(Br)cc2)CCN1c1ccncn1 | > 25
44 | O=C1N(CCCCCCOc2ccc(Cl)cc2)CCN1c1ccncn1 | > 25
45 | O=C1N(CCCCCCOc2cccc3ccccc23)CCN1c1ccncc1 | 6.25
46 | O=C1N(CCCCCCOc2ccc(C(F)(F)F)cc2)CCN1c1ccncn1 | > 25
47 | O=C1N(CCCCCCOc2ccc(Cl)cc2)CCN1c1ccccc1 | > 25
48 | O=C1N(CCCCCCOc2cccc(Br)c2)CCN1c1ccncc1 | > 25
49 | O=C1N(CCCCCOc2ccc(C(F)(F)F)cc2)CCN1c1ccncn1 | > 25
50 | O=C1N(CCCCCOc2ccc(-c3ccc(Cl)cc3)cc2)CCN1c1ccncc1 [listing 1 of 2 here] | 6.25
51 | Cc1ccc(OCCCCCCN2CCN(c3ccncc3)C2=O)cc1 | > 25
52 | CN(C)c1cccc(OCCCCCCN2CCN(c3ccncc3)C2=O)c1 | > 25
53 | O=C1N(CCCCCCCOc2ccc(Cl)cc2)CCN1c1cccnc1 | > 25

System: not listed separately
Assay: Cytotoxicity against human normal skin fibroblast (D551) cells
Assay type: cell-based
Conditions: not given
Method in brief: as §1

Row | Compound | CC50 [µM]
54 | O=C1N(CCCCCOc2ccc(-c3ccc(Cl)cc3)cc2)CCN1c1ccncc1 [listing 1 of 2 here] | 6
55 | O=C1N(CCCCCOc2ccc(-c3ccc(Cl)cc3)cc2)CCN1c1ccncc1 [listing 2 of 2 here] | 13
